Source: ChEMBL document CHEMBL4014314, “Rational Design of Bisubstrate-Type Analogues as Inhibitors of DNA Methyltransferases in Cancer Cells” (J Med Chem, 2017)
The source made the active and inactive calls. No cut-off for these calls is given here.

Legend:
Homo sapiens [1] = species: Homo sapiens; test: Inhibition of DNMT in human KG1 cells assessed as increase in DNA accessibility by opening the chromatin at 1 uM after 24 hrs by NOMe-Seq method relative to control; type: cell-based; parameters: scale not given: the % may be the effect or the level left
In short: (§1)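 CMV-luc KG-1 acute myeloid leukemia cells in RPMI-1640 with 10% FCS, seeded 2 × 10^5/mL and treated for 24 h at 1 or 5 μM. NOMe-Seq: bisulfite conversion, CMV promoter PCR (40 cycles), cloning and sequencing. CpG methylation and GpC accessibility expressed as ratio of percentage methylated cytosines in treated versus untreated sample.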

Homo sapiens [2] = species: Homo sapiens; test: Inhibition of DNMT in human KG1 cells assessed as CpG site demethylation at CMV promoter at 1 uM after 24 hrs by NOMe-Seq method relative to control; type: cell-based; in short: as §1
Homo sapiens [3] = species: Homo sapiens; test: Inhibition of DNMT in human HCT116 cells assessed as demethylation of CDKN2A promoter at 100 nM after 3 days by COBRA analysis relative to control; type: cell-based
In short: (§2)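 HCT116 colon cancer cells in MEM with HEPES, L-glutamine and 10% FCS, 37 °C, 5% CO2; seeded 1 × 10^5/mL, treated for 3 or 7 days at 100 nM. Bisulfite-converted DNA amplified at the CDKN2A promoter, then digested with BsiEI at 60 °C for 90 min (COBRA); bands quantified on 2% agarose gel. Methylation given as ratio to untreated cells; at least two independent experiments, standard errors.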

Homo sapiens [4] = species: Homo sapiens; test: Inhibition of DNMT in human HCT116 cells assessed as demethylation of CDKN2A promoter at 100 nM after 7 days by COBRA analysis relative to control; type: cell-based; in short: as §2
[5] = target: T1, DNA (cytosine-5)-methyltransferase 1 (Homo sapiens, UniProt P26358); test: Inhibition of full length His-tagged human DNMT1 using SAM/[methyl-3H]SAM assessed as reduction of methylation in biotinylated hemimethylated DNA duplex after 1 hr by scintillation counting method
T1 sequence (P26358 whole entry): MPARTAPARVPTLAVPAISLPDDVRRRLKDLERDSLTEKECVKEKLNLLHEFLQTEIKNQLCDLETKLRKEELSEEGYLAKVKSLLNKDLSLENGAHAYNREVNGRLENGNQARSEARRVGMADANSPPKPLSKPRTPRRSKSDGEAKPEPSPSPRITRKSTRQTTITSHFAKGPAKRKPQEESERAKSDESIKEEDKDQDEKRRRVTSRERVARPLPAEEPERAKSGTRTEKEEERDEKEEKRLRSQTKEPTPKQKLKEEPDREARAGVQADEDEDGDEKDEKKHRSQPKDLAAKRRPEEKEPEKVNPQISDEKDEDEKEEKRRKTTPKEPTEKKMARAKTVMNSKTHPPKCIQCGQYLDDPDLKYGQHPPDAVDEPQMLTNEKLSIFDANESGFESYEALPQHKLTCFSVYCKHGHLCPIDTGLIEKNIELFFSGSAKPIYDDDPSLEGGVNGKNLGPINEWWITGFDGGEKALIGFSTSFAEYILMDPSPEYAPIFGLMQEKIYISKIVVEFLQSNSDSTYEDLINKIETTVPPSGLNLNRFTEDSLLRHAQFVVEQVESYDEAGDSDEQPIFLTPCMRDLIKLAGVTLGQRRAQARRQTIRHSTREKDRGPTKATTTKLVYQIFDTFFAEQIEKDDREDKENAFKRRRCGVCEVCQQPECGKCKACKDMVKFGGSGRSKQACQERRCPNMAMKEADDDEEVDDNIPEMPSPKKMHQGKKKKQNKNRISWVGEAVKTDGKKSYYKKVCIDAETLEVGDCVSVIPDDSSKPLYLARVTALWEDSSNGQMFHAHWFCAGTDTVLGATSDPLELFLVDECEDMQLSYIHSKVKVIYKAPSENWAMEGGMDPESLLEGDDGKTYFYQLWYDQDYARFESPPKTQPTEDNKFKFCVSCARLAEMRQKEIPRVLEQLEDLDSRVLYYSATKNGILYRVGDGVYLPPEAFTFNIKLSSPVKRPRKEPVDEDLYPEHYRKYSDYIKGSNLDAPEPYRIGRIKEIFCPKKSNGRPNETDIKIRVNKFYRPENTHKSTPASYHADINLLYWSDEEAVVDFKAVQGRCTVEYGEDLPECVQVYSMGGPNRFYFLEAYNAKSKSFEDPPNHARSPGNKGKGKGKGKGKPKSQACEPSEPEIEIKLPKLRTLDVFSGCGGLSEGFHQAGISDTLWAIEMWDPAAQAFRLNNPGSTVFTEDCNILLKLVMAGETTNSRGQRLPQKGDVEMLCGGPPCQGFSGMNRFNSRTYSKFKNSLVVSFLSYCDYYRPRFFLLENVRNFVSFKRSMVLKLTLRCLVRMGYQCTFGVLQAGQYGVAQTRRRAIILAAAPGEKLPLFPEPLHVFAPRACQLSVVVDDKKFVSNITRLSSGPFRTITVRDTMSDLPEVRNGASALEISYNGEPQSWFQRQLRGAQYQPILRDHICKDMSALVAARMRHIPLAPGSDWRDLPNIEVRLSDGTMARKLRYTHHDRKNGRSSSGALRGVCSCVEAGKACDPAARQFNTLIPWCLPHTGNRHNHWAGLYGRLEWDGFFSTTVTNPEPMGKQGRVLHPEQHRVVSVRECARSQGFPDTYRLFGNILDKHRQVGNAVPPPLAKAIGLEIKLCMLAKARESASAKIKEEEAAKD
In short: (§3)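 Human full-length DNMT1 and catalytic DNMT3A tested for methylation of a DNA duplex; the paper gives assay details elsewhere. EC50 from a sigmoid dose-response fit with variable Hill slope; reported as median with SE from at least two independent experiments for DNMT1 and three for DNMT3A; DNMT3A curves run in technical duplicates.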

[6] = target: T2, DNA (cytosine-5)-methyltransferase 3A (Homo sapiens, UniProt Q9Y6K1); test: Inhibition of human DNMT3A catalytic domain using AdoMet assessed as reduction of methylation in 5'-biotin/3' 6-carboxyfluorescein labeled DNA duplex at CpG site at 32 uM after 1 hr by fluorescence assay relative to control
T2 sequence (Q9Y6K1 whole entry, looked up, the tested form may be a part): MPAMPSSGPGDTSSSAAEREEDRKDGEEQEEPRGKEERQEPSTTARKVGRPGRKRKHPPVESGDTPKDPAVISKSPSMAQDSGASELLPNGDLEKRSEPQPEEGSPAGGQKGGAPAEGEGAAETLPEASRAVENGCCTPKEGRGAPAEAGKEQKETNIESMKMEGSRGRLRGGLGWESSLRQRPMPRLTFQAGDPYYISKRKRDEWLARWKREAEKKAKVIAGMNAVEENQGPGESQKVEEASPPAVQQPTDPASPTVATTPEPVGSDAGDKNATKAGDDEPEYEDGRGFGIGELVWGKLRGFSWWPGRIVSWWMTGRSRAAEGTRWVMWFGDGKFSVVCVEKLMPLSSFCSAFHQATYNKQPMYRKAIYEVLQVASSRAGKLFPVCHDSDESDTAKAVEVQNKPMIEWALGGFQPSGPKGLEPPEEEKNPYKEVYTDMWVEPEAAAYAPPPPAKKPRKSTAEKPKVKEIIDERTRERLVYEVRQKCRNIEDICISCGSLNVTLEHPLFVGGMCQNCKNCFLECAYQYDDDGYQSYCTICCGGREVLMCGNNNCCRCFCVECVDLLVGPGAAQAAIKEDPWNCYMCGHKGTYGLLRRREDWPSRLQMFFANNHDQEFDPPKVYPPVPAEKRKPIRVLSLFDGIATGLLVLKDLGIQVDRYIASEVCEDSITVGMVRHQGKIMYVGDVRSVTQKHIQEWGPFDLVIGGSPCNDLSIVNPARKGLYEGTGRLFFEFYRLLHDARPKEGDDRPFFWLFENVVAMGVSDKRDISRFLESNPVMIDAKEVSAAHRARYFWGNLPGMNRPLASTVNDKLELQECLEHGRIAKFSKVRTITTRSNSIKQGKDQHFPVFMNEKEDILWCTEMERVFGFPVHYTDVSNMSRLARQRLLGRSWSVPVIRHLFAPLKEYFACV

[7] = target: T1, DNA (cytosine-5)-methyltransferase 1; test: Inhibition of full length His-tagged human DNMT1 using SAM/[methyl-3H]SAM assessed as reduction of methylation in biotinylated hemimethylated DNA duplex at 100 uM after 1 hr by scintillation counting method relative to control
Homo sapiens [8] = species: Homo sapiens; test: Inhibition of DNMT in human KG1 cells assessed as luciferase gene driven CMV promoter demethylation by measuring fold increase in luciferase reactivation at 1 uM after 24 hrs by luciferase reporter gene assay relative to control; type: cell-based
In short: (§4)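 Leukemia KG-1 cells carrying a stable luciferase gene under a partially methylated CMV promoter, treated in 96-well plates for 24 h. Luciferase signal read by luminescence (Britelite); reactivation fold expressed as ratio to non-treated cells. Mean of three experiments with standard error.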

[9] = target: T1, DNA (cytosine-5)-methyltransferase 1; test: Inhibition of full length His-tagged human DNMT1 using SAM/[methyl-3H]SAM assessed as reduction of methylation in biotinylated hemimethylated DNA duplex at 32 uM after 1 hr by scintillation counting method relative to control
[10] = Solubility of the compound in RPMI-1640 medium; type: physicochemical
[11] = target: T2, DNA (cytosine-5)-methyltransferase 3A; test: Inhibition of human DNMT3A catalytic domain using AdoMet assessed as reduction of methylation in 5'-biotin/3' 6-carboxyfluorescein labeled DNA duplex at CpG site after 1 hr by fluorescence assay; in short: as §3
[12] = target: T2, DNA (cytosine-5)-methyltransferase 3A; test: Inhibition of human DNMT3A catalytic domain using AdoMet assessed as reduction of methylation in 5'-biotin/3' 6-carboxyfluorescein labeled DNA duplex at CpG site at 10 uM after 1 hr by fluorescence assay relative to control
Homo sapiens [13] = species: Homo sapiens; test: Inhibition of DNMT in human KG1 cells assessed as luciferase gene driven CMV promoter demethylation by measuring fold increase in luciferase reactivation at 5 uM after 24 hrs by luciferase reporter gene assay relative to control; type: cell-based; in short: as §4
Homo sapiens [14] = species: Homo sapiens; test: Inhibition of DNMT in human KG1 cells assessed as luciferase gene driven CMV promoter demethylation by measuring luciferase reactivation at 1 uM after 24 hrs by luciferase reporter gene assay; type: cell-based; in short: as §4
Homo sapiens [15] = species: Homo sapiens; test: Inhibition of DNMT in human KG1 cells assessed as luciferase gene driven CMV promoter demethylation by measuring luciferase reactivation at 5 uM after 24 hrs by luciferase reporter gene assay; type: cell-based; in short: as §4
[16] = Binding affinity to 265 bp pBS DNA at 0.01 to 10 uM after 15 mins using 3'-end labeled using alpha-[32P]-dATP by DNase I footprinting assay
Homo sapiens [17] = species: Homo sapiens; test: Inhibition of DNMT in human KG1 cells assessed as nucleosome occupancy at CMV promoter by measuring increase in luciferase signal at 5 uM after 24 hrs by NOMe-Seq method relative to control; type: cell-based
[18] = Binding affinity to 5'-TATATACGTACTGTGTTTTCACAGTACGTATATA-3' CpG site hairpin duplex DNA (unknown origin) assessed as change in melting temperature at 10 uM
[19] = Binding affinity to 5'-TATATACGTACGGTGTTTTCACCGTACGTATATA-3' CpG site hairpin duplex DNA (unknown origin) assessed as change in melting temperature at 10 uM
KG-1 = test: Toxicity in human KG1 cells assessed as effect on cell viability at 5 uM after 24 hrs by ATPLite assay; type: cell-based; settings: kg-1, 24 h
Homo sapiens [20] = species: Homo sapiens; test: Inhibition of DNMT in human KG1 cells assessed as CpG site demethylation at CMV promoter at 5 uM after 24 hrs by NOMe-Seq method relative to control; type: cell-based; in short: as §1
Homo sapiens [21] = species: Homo sapiens; test: Inhibition of DNMT in human KG1 cells assessed as increase in DNA accessibility by opening the chromatin at 5 uM after 24 hrs by NOMe-Seq method relative to control; type: cell-based; parameters: scale not given: the % may be the effect or the level left; in short: as §1
[22] = Binding affinity to 117 bp pBS DNA at 0.01 to 10 uM after 15 mins using 3'-end labeled using alpha-[32P]-dATP by DNase I footprinting assay
Homo sapiens [23] = species: Homo sapiens; test: Inhibition of DNMT in human KG1 cells assessed as luciferase gene driven CMV promoter demethylation by measuring luciferase reactivation at 0.1 uM after 24 hrs by luciferase reporter gene assay; type: cell-based; in short: as §4
Homo sapiens [24] = species: Homo sapiens; test: Inhibition of DNMT in human HCT116 cells assessed as induction of CDKN2A mRNA expression at 100 nM after 3 days by RT qPCR method; type: cell-based
In short: (§5)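 HCT116 cells seeded 1 × 10^5/mL and exposed to 100 nM for 3 or 7 days. CDKN2A mRNA quantified by RT-qPCR with SYBR chemistry: 95 °C 30 s, then 40 cycles of 95 °C 5 s and 60 °C 30 s, followed by a melt curve. Expressed as fold change relative to untreated cells; at least two independent experiments, standard errors.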

Homo sapiens [25] = species: Homo sapiens; test: Inhibition of DNMT in human HCT116 cells assessed as induction of CDKN2A mRNA expression at 100 nM after 7 days by RT qPCR method relative to control; type: cell-based; in short: as §5

Row | Compound | inhibition (Homo sapiens [3]) [%] | inhibition (Homo sapiens [4]) [%] | EC50 [5] [µM] | inhibition [6] [%] | inhibition [7] [%] | fold change (FC) (Homo sapiens [8]) | inhibition [9] [%] | EC50 [11] [µM] | inhibition [12] [%] | fold change (FC) (Homo sapiens [13]) | fold change (FC) (Homo sapiens [17]) | Activity (KG-1) | inhibition (Homo sapiens [20]) [%] | Activity (Homo sapiens [21]) [%] | other results
1 | Nc1ncn([C@H]2C[C@H](O)[C@@H](CO)O2)c(=O)n1 | 60 | 80 |  |  |  |  |  |  |  |  |  |  |  |  | Activity (Homo sapiens [1]): 120%; inhibition (Homo sapiens [2]): 50%
2 | c1ccc2c(NCCNc3ncnc4cc(OCC5CCN(CCNc6ccnc7ccccc67)CC5)ccc34)cccc2c1 |  |  | 20 | 90 | 94 | 4 | 86 | 0.3 | 91 | 4 |  |  |  |  | solubility [10]: Soluble
3 | c1ccc(CCCNc2ncnc3cc(OCC4CCN(CCNc5cccc6ccccc56)CC4)ccc23)cc1 |  |  |  | 0 | 0 |  | 0 |  | 0 |  |  |  |  |  | inhibition (Homo sapiens [14]): inactive; inhibition (Homo sapiens [15]): inactive
4 | c1ccc(CCCNc2ncnc3cc(OCC4CCN(CCNc5ccnc6ccccc56)CC4)ccc23)cc1 | 32 | 42 | 46 | 98 | 91 | 4 | 25 | 4.4 | 81 | 4 | 4.7 | Non-Toxic | 33 | 77 | Activity [16]: inactive; Activity [18]: inactive; Activity [19]: inactive; Activity [22]: inactive
5 | c1ccc(-c2ccc(CNc3ncnc4cc(OCC5CCN(CCNc6ccnc7ccccc67)CC5)ccc34)cc2)cc1 | 20 | 71 | 100 | 83 | 69 | 4 | 24 | 1.1 | 86 | 4 | 4.2 | Non-Toxic | 52 | 87 | inhibition (Homo sapiens [23]): Active; Activity (Homo sapiens [24]): inactive; fold change (FC) (Homo sapiens [25]): 13
